For series [1], the target named is T1, Retinoic acid receptor RXR-alpha (Homo sapiens, UniProt P19793).
T1 sequence (P19793 whole entry): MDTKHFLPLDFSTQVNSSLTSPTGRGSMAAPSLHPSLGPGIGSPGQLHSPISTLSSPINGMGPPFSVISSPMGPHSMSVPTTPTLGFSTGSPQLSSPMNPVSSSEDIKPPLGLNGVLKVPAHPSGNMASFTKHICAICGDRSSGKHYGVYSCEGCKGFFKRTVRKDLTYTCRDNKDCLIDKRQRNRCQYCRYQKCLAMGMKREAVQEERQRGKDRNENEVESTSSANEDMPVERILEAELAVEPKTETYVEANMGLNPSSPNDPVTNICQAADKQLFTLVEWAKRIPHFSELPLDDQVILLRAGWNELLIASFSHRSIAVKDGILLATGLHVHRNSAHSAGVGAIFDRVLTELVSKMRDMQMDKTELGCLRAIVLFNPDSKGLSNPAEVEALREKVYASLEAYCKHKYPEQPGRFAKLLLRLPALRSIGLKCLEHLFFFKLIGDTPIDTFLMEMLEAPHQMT
Description: Agonist activity at human RXRalpha transfected in human HEK293T cells co-expressing pFR/pRL-Luc incubated for 14 to 16 hrs by hybrid reporter gene assay. It counts as cell-based. On the technique in general: Reporter assays use an easily measured gene product as a stand-in for the process of interest.

Series [2] in a line: Half life in mouse at 10 mg/kg, po. In kind it is ADME, organism-based. The note with it: in vivo. In a few lines:
(§1)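 Mice, n = 3, received a single oral dose of 10 mg/kg in water with 1% hydroxypropyl methylcellulose/Tween 80 (99:1). Tail-vein blood was drawn at 30 and 60 min and tissue collected at 3 h. Compound was quantified by LC−MS and PK derived by noncompartmental analysis.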

Series [3] concerns the target T2, Peroxisome proliferator-activated receptor alpha (Homo sapiens) (UniProt Q07869).
T2 sequence (whole entry): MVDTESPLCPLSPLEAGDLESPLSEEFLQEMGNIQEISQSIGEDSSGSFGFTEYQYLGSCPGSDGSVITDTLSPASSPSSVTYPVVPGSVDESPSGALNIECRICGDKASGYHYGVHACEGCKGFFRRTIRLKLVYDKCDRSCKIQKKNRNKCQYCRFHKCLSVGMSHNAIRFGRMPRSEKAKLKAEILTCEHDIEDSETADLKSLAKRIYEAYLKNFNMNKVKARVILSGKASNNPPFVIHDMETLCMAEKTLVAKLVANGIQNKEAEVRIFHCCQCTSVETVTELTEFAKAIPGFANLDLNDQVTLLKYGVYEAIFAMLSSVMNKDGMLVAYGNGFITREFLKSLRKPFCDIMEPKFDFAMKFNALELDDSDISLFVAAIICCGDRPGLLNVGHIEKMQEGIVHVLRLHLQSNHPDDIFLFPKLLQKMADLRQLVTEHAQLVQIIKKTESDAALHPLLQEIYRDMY
Put plainly: Agonist activity against human PPARalpha in human HEK293T cells co-expressing pFR/pRL-Luc assessed as receptor activation at 10 uM incubated for 14 to 16 hrs by hybrid reporter gene assay relative to bexarotene. In kind it is cell-based. The note with it: filed as agonist, time 14-16 hrs. In a few lines:
(§2)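 Gal4 hybrid reporter assay in HEK293T cells, seeded 24 h before transfection (Lipofectamine LTX, Opti-MEM) with pFR-Luc, pRL-SV40 and pFA-CMV plasmid carrying the hinge region and LBD of the human receptor. After 5 h, compound added in 0.1% DMSO, with 0.1% DMSO alone as untreated control. Dual-Glo luciferase read after 14−16 h; firefly/renilla normalized; duplicates, ≥2 independent experiments.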

Series [4] in a line: Metabolic stability in Sprague-Dawley rat liver microsomes assessed as compound degradation at 10 uM incubated for 60 min by HPLC analysis. In kind it is ADME. The settings on record: 1 h. In a few lines:
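Compound at 10 μM final in 0.1 M phosphate, pH 7.4, was preincubated 5 min at 37 °C with an NADPH-regenerating system. Sprague-Dawley rat liver microsomes were then added. Reactions were stopped with ice-cold methanol at 0, 15, 30 and 60 min and remaining compound quantified by HPLC against an external calibration. Controls: no NADPH, heat-inactivated microsomes. Three independent experiments.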
(In general: Microsomes from liver hold many membrane-bound enzymes, among them those of drug oxidation.)

A short description of series [5]: Aqueous solubility of compound in pH 8 phosphate buffer incubated for 1 hr by HPLC analysis. In kind it is physicochemical. The note with it: phosphate buffer, pH 8. In a few lines: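 Solubility was measured with 3 mg compound in 2 mL 0.1 M phosphate buffer, pH 8, shaken 1 h at 37 °C. The mixture was pressed through a Uniprep filter and the dissolved compound in the filtrate quantified by HPLC against an external calibration; three independent experiments.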

The nature of series [6]: Cmax in mouse at 10 mg/kg, po. It counts as ADME, organism-based. Also noted: route oral, dose 10 mg/kg. The settings on record: in vivo. In a few lines: as §1
Series [7] addresses T3, Retinoic acid receptor RXR-alpha (Homo sapiens) (UniProt P19793).
T3 sequence (whole entry): T1 sequence (P19793 whole entry)
Put plainly: Agonist activity against human RXRalpha in human HEK293T cells co-expressing pFR/pRL-Luc assessed as receptor activation at 10 uM incubated for 14 to 16 hrs by hybrid reporter gene assay relative to bexarotene. In kind it is cell-based. The note with it: filed as agonist, time 14-16 hrs. In a few lines:
as §2

The test system of series [8] is HepG2. Description: Cytotoxicity against human HepG2 cells assessed as reduction in cell viability up to 100 uM incubated for 48 hrs by WST-1 assay. It counts as cell-based. The settings on record: hepg2, 48 h. In a few lines: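 HepG2 cells were seeded at 3 × 10⁴/well and grown 24 h. Medium was then switched to DMEM with 1% FCS containing compound in 0.1% DMSO; 0.1% DMSO alone was the negative control. After 48 h, WST-1 was added and absorbance read at 450/620 nm after 45 min. Four experiments in duplicate.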
Background: Formazan colour is commonly taken as a measure of viable cells.

Broadly, the EC50 is the concentration that produces a half-maximal response. As usually defined, the half-life is how long it takes for the measured level to halve. The solubility is the concentration that dissolves in the medium under given conditions. What is called Cmax is the highest concentration seen after dosing.

In brackets after ≈: the same amount, converted by molar mass.

As to `O=C(O)CCCc1cc(-c2cc(Cl)cc(Cl)c2)n(-c2ccccc2)n1`, the half-maximal effective concentration (EC50) in series [1] amounted to 250 nM. This compound registered a half-life in series [2] above 3 h. Besides, the Activity in series [3] was 2%; in series [7], 21%; in series [8] it was “Non-Toxic”. The Stabilty result in series [4] is “Stable”. The compound also displayed a solubility at 1 h in series [5] of 21 µg/mL (≈ 56 µM). Besides, in series [6], the peak level (Cmax) was 35000 ng/mL.

These data come from ChEMBL document CHEMBL4834419 (J Med Chem, 2021).
